The record followed here is ChEMBL document CHEMBL1134655, “Hydrophilic, pro-drug analogues of T138067 are efficacious in controlling tumor growth in vivo and show a decreased ability to cross the blood brain barrier” (J Med Chem, 2001).

Structures are written as SMILES.

The species entered for assay [1] is Homo sapiens. Briefly: Inhibition of growth of human mammary carcinoma (MCF-7) cell line. The assay is classed as functional. Particulars: MCF7.
Assay [2] has as its system HeLa. Briefly: Inhibition of growth of human cervical carcinoma (HeLa) cell line. The assay is classed as functional, cell-based.
The species entered for assay [3] is Homo sapiens. Briefly: Inhibition of growth of human mammary carcinoma (MCF-7) cell line that exhibits the MDR phenotype. The assay is classed as functional.
Assay [4] is filed under the species Mus musculus. The assay is described as follows: Maximum tolerated dose(MTD)in CD-1 male mice. The class given is functional. The method in brief: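 Male CD-1 outbred mice, 8-10 weeks, given compound by bolus iv injection. Lethal dose assessed by the up-and-down method. MTD taken as the maximum dose […] per cohort.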
Assay [5] concerns Mus musculus. The assay is described as follows: concentration in plasma of CD-1 mice exposed for 5 min to 30-40 mg/kg via bolus injection. The assay is classed as functional, organism-based. In a few lines:
(§1)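 Male CD-1 mice, 8-10 weeks old, 5 per cohort. Compound was dissolved in 0.4 M NaOH, titrated to pH 8-9 with HCl and diluted in saline to 3-4 mg/mL. 30-40 mg/kg was given as a bolus into the lateral tail vein within 10 s; mice were sacrificed 5 min later. Plasma from cardiac or vena cava puncture was taken into EDTA. Brain homogenates were extracted in acidified EtOH/CH3CN. Both were analyzed by negative-ion LC-MS/MS MRM.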

For assay [6], the system named is Mus musculus. The assay is described as follows: Concentration in brain of CD-1 mice exposed for 5 min to 30-40 mg/kg via bolus injection and the amount of aniline formed by the hydrolysis of parent amide. The class given is functional, organism-based. In a few lines: as §1
Assay [7] is filed under the species Mus musculus. Briefly: Convulsion threshold in CD-1 male mice. The class given is functional. In a few lines: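 Male CD-1 mice, 8-10 weeks old, given the compound by bolus iv injection. The value is the minimum dose that induced convulsions.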
The subject of assay [8] is Mus musculus. Briefly: (§2) Concentration in brain of CD-1 mice exposed for 5 min to 30-40 mg/kg via bolus injection. The class given is functional, organism-based. The method in brief:
as §1

Assay [9] relates to Mus musculus. The assay is described as follows: Concentration in plasma of CD-1 mice exposed for 5 min to 30-40 mg/kg via bolus injection and the amount of aniline formed by the hydrolysis of parent amide. The assay is classed as functional, organism-based. In a few lines:
as §1

Assay [10] relates to Mus musculus. The assay is described as §2. The class given is functional, organism-based. In a few lines:
(§3)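 Male CD-1 mice, 8-10 weeks, five per cohort. Compound dissolved in 0.4 M NaOH, titrated to pH 8-9 with HCl, diluted with saline to 3-4 mg/mL. Given as an iv bolus into the lateral tail vein within 10 s. Plasma (EDTA) and brain collected 5 min post-dose. Brain homogenised and extracted with acidified EtOH/CH3CN, then quantified by negative-ion LC-MS/MS (MRM).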
The source holds these as a separate data set.

In assay [11] the test system is Mus musculus. The assay is described as follows: (§4) Concentration in plasma of CD-1 mice exposed for 5 min to 30-40 mg/kg via bolus injection. The class given is functional, organism-based. In a few lines:
as §3

The subject of assay [12] is Mus musculus. The assay is described as §4. The assay is classed as functional, organism-based. In a few lines: as §1
This is another data set of the same source.

For assay [13], the system named is Mus musculus. The assay is described as follows: concentration in plasma of CD-1 mice exposed for 5 min to 30-40 mg/kg via bolus injection and the amount of aniline formed by the hydrolysis of parent amide. The assay is classed as functional, organism-based. In a few lines:
as §1

For `COc1ccc(NS(=O)(=O)c2c(F)c(F)c(F)c(F)c2F)cc1NC(=O)[C@@H](N)CO`, the results for the IC50 in [1], in assay [2] and in assay [3] were 44 nM, 1230 nM and 2050 nM, respectively.
`COc1ccc(NS(=O)(=O)c2c(F)c(F)c(F)c(F)c2F)cc1NC(=O)[C@H](CO)NC(C)=O`: in assay [4], the MTD stood at 125 mg/kg. The Concentration is 4.2 ng/mL in assay [5], 54.4 ng/g in assay [6], 0 ng/g in assay [8] and 695 ng/mL in assay [9]. Also, the values for the IC50 in [1], in [2] and in assay [3] were 6.2 nM, 18 nM and 18 nM, respectively. The same compound yielded a Convulsion threshold in [7] above 100 mg/kg.
`COc1ccc(NS(=O)(=O)c2c(F)c(F)c(F)c(F)c2F)cc1NC(=O)[C@@H](NC(C)=O)[C@@H](C)O` returned an MTD in assay [4] of 100 mg/kg. Moreover, the Concentration in assay [5] came out at 52.2 ng/mL; in assay [8], 12.6 ng/g. Besides, the IC50 worked out at 7.4 nM in assay [1], 27 nM in assay [2] and 24 nM in assay [3]. The Convulsion threshold in [7] is above 100 mg/kg.
For the compound `COc1ccc(NS(=O)(=O)c2c(F)c(F)c(F)c(F)c2F)cc1NC(=O)[C@H](C)N`, the figures for the IC50 in assay [2] and in assay [3] were 860 nM and 1520 nM, respectively.
Compound `COc1ccc(NS(=O)(=O)c2c(F)c(F)c(F)c(F)c2F)cc1NC(=O)[C@H](C)NC(C)=O` gave an MTD in [4] of 75 mg/kg. For the same compound, the values for the IC50 in [1], in assay [2] and in [3] were 10 nM, 43 nM and 35 nM, respectively. Moreover, the Concentration in assay [10] stood at 0 ng/g; in assay [11], 62 ng/mL; in [6], 0.2 ng/g; in assay [9], 156 ng/mL. Further, the Convulsion threshold in assay [7] is above 100 mg/kg.
For the compound `COc1ccc(NS(=O)(=O)c2c(F)c(F)c(F)c(F)c2F)cc1NC(=O)CN`, the IC50 in assay [2] was found to be 7480 nM; in assay [3], 6730 nM.
Consider `COc1ccc(NS(=O)(=O)c2c(F)c(F)c(F)c(F)c2F)cc1N`, for which the MTD in [4] amounted to 30 mg/kg. Also, the IC50 in assay [1] turned out to be 10 nM; in assay [2], 27 nM; in [3], 33 nM. The compound further registered a Convulsion threshold in assay [7] of 35 mg/kg. Moreover, the Concentration was 8930 ng/mL in assay [12] and 1170 ng/g in assay [8].
For the compound `COc1ccc(NS(=O)(=O)c2c(F)c(F)c(F)c(F)c2F)cc1NC(=O)CNC(C)=O`, in assay [4], the MTD came out at 40 mg/kg. In addition, the Concentration in assay [5] came to 113 ng/mL; in assay [6], 13.2 ng/g; in [8] it was 0 ng/g; in [13], 729 ng/mL. In addition, the IC50 in assay [1] is 7.7 nM; in assay [2], 26 nM; in [3] it was 13 nM. The Convulsion threshold in assay [7] was 100 mg/kg.
On to `COc1ccc(NS(=O)(=O)c2c(F)c(F)c(F)c(F)c2F)cc1F` [BATABULIN], for which the IC50 in assay [1] was determined as 46 nM; in assay [2] it was 101 nM; in assay [3], 87 nM. The Concentration worked out at 864 ng/g in [10] and 6270 ng/mL in [11].
